Source: ChEMBL document CHEMBL2390932, “(+)-Usnic acid enamines with remarkable cicatrizing properties” (Bioorg Med Chem, 2013)
Converted amounts (≈) assume the structure as drawn. The source made the active and inactive calls. The rule behind the calls is not given here.

What was measured:
Mus musculus [1] = assay: Wound healing activity in Swiss albino mouse circular excision wound model assessed as hydroxyproline content in skin applied topically qd after 7 days by spectrophotometric analysis; format: functional
Summary of the method: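 Skin from ointment-treated mouse wounds (7 days) dried at 60–70 °C to constant weight, then hydrolyzed in 6 N HCl for 3 h at 130 °C. Hydrolysate neutralized to pH 7, oxidized with chloramine T and reacted with Ehrlich reagent at 60 °C. Read at 557 nm and reported as mg/g with S.E.M.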

Bos taurus [2] = species: Bos taurus; assay: Inhibition of bovine hyaluronidase assessed as sodium hyaluronate conversion to N-acetylglucosamine at 50 ug/ml by spectrophotometric analysis relative to control
Bos taurus [3] = species: Bos taurus; assay: Inhibition of bovine hyaluronidase assessed as sodium hyaluronate conversion to N-acetylglucosamine at 100 ug/ml by spectrophotometric analysis relative to control
Hathewaya histolytica [4] = assay: Inhibition of Clostridium histolyticum collagenase using N-[3-(2-Furyl)acryloyl]-Leu-Gly-Pro-Ala as substrate at 50 ug/ml after 15 mins by spectrophotometric analysis relative to control
Summary of the method: (§1)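 Samples dissolved in DMSO and diluted in 50 mM Tricine buffer (0.4 M NaCl, 0.01 M CaCl2, pH 7.5). Clostridium histolyticum collagenase and sample preincubated 5 min at 25 °C, then incubated 15 min. FALGPA substrate, prepared at 2 mM in the same buffer, was then added. Inhibition given as % with S.E.M.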

Hathewaya histolytica [5] = assay: Inhibition of Clostridium histolyticum collagenase using N-[3-(2-Furyl)acryloyl]-Leu-Gly-Pro-Ala as substrate at 100 ug/ml after 15 mins by spectrophotometric analysis relative to control; summary of the method: as §1
[6] = molecular target: T1, Neutrophil elastase (Homo sapiens) (UniProt P08246); assay: Inhibition of human neutrophil elastase assessed as N-methoxysuccinyl-Ala-Ala-Pro-Val p-nitroanilide conversion to p-nitroaniline at 50 ug/ml after 1 hr by spectrophotometric analysis relative to control
T1 sequence (whole entry): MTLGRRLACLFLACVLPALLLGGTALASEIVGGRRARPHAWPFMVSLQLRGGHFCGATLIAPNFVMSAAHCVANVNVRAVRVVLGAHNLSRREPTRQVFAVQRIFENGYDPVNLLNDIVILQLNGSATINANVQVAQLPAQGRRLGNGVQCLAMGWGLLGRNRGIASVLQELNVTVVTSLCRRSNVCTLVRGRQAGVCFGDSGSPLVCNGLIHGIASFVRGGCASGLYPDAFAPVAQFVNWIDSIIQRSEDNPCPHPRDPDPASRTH
Summary of the method: (§2)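 Sample and human neutrophil elastase (17 mU/ml) mixed in 0.1 M Tris–HCl, pH 7.5, and held 5 min at 25 °C. MeOSuc-Ala-Ala-Pro-Val p-nitroanilide was added and the mixture incubated 1 h at 37 °C. Reaction stopped with soybean trypsin inhibitor (1 mg/ml); p-nitroaniline absorbance read immediately. Inhibition given as % with S.E.M.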

[7] = molecular target: T1, Neutrophil elastase (Homo sapiens); assay: Inhibition of human neutrophil elastase assessed as N-methoxysuccinyl-Ala-Ala-Pro-Val p-nitroanilide conversion to p-nitroaniline at 100 ug/ml after 1 hr by spectrophotometric analysis relative to control; summary of the method: as §2
HaCaT [8] = assay: Wound healing activity in human HaCaT cells assessed as wound closure rate at 5 uM after 24 hrs by inverted microscopic analysis; format: functional, cell-based
Summary of the method: (§3)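 Confluent HaCaT monolayers scratched with a pipette tip, washed, re-fed with medium and exposed to compound for 24 h; 20% (v/v) platelet lysate served as positive control. Cells fixed in 3.7% formaldehyde and stained with 0.1% toluidine blue. Wound width measured by inverted microscope with camera at 0 and 24 h; closure taken as the width difference. Results expressed relative to control mean (100%), two independent experiments, n = 20 each.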

HaCaT [9] = assay: Wound healing activity in human HaCaT cells assessed as wound closure rate at 2.5 ug/mL after 24 hrs by inverted microscopic analysis; format: functional, cell-based; summary of the method: as §3
HaCaT [10] = assay: Wound healing activity in human HaCaT cells assessed as wound closure rate at 2.2 ug/mL after 24 hrs by inverted microscopic analysis; format: functional, cell-based; summary of the method: as §3
HaCaT [11] = assay: Wound healing activity in human HaCaT cells assessed as wound closure rate at 2 ug/mL after 24 hrs by inverted microscopic analysis; format: functional, cell-based; summary of the method: as §3
HaCaT [12] = assay: Wound healing activity in human HaCaT cells assessed as wound closure rate at 2.1 ug/mL after 24 hrs by inverted microscopic analysis; format: functional, cell-based; summary of the method: as §3
Mus musculus [13] = assay: Wound healing activity in Swiss albino mouse circular excision wound model assessed as wound contraction applied topically qd after 10 days (reference value: 6.29%); format: functional
Mus musculus [14] = assay: Wound healing activity in Swiss albino mouse circular excision wound model assessed as wound contraction applied topically qd after 8 days (reference value: 2.18%); format: functional
Mus musculus [15] = assay: Wound healing activity in Swiss albino mouse circular excision wound model assessed as wound contraction applied topically qd after 6 days (reference value: 3.41%); format: functional
Mus musculus [16] = assay: Wound healing activity in Swiss albino mouse circular excision wound model assessed as wound contraction applied topically qd after 4 days relative to control; format: functional; parameters: concentration or dose not given beside the values
Mus musculus [17] = assay: Wound healing activity in Swiss albino mouse circular excision wound model assessed as wound contraction applied topically qd after 2 days relative to control; format: functional; parameters: concentration or dose not given beside the values
Mus musculus [18] = assay: Wound healing activity in Swiss albino mouse circular excision wound model assessed as wound contraction applied topically qd measured on the same day relative to control; format: functional; parameters: concentration or dose not given beside the values
Rattus norvegicus = assay: Wound healing activity in Sprague-Dawley rat linear incision wound model assessed as tensile strength of wound applied topically qd for 9 days measured on day 10 by tensiometer (reference value: 10.6%); format: functional
HaCaT [19] = assay: Wound healing activity in human HaCaT cells assessed as wound closure rate at 1.7 ug/mL after 24 hrs by inverted microscopic analysis; format: functional, cell-based; summary of the method: as §3
HaCaT [20] = assay: Cytotoxicity against human HaCaT cells after 24 hrs by neutral red dye uptake assay; format: cell-based; settings: for IC50: Homo sapiens, HaCaT; for IC05: human, hacat
Summary of the method: (§4)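 Cells kept in DMEM with 10% FBS at 37 °C, 5% CO2. Seeded at 20,000 cells/well, grown 24 h, then exposed 24 h to a concentration series. Neutral red (0.05%) added for 3 h at 37 °C, dye extracted with 1% acetic acid in 50% ethanol, absorbance read at 540 nm. IC50, IC05 and 95% confidence intervals derived from a downhill logistic curve fit.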

A-431 = assay: Cytotoxicity against human A431 cells after 24 hrs by neutral red dye uptake assay; format: functional, cell-based; settings: A-431, 24 h; summary of the method: as §4

Row | Structure (SMILES) | Activity (Mus musculus [1]) [mg/g] | inhibition (Bos taurus [2]) [%] | inhibition (Bos taurus [3]) [%] | inhibition (Hathewaya histolytica [4]) [%] | inhibition (Hathewaya histolytica [5]) [%] | inhibition [6] [%] | inhibition [7] [%] | Activity (HaCaT [8]) | Activity (HaCaT [9]) | Activity (HaCaT [10]) | Activity (HaCaT [11]) | Activity (HaCaT [12]) | Activity (Mus musculus [13]) [%] | Activity (Mus musculus [14]) [%] | Activity (Mus musculus [15]) [%] | Activity (Mus musculus [16]) [%] | Activity (Mus musculus [17]) [%] | Activity (Mus musculus [18]) [%] | IC50 (HaCaT [20]) [µg/mL] | IC05 (HaCaT [20]) [µg/mL] | other results
1 | CC(=O)c1c(O)c(C)c(O)c2c1OC1=CC(=O)/C(=C(/C)NCCS)C(=O)[C@@]12C | 39.8 | 10.2 | 15.6 | 19.5 | 27.3 | 15.3 | 20.4 | Active | Active | Active | Active | Active | 1.39 | 4.42 | 10.25 | 13.74 | 16.41 | 19.46 | 155 (≈ 384 µM) | 43 | Activity (Rattus norvegicus): 35.2%; Activity (HaCaT [19]): Active
2 | O=C(O[C@@H]1Cc2c(O)cc(O)cc2O[C@@H]1c1cc(O)c(O)c(O)c1)c1cc(O)c(O)c(O)c1 |  |  |  |  | 41.2 |  | 88.2 |  |  |  |  |  |  |  |  |  |  |  |  |  | 
3 | CC(=O)c1c(O)c(C)c(O)c2c1OC1=CC(=O)/C(=C(/C)N[C@@H](Cc3c[nH]cn3)C(=O)O)C(=O)[C@@]12C |  |  |  |  |  |  |  |  |  |  |  |  |  |  |  |  |  |  | 36 (≈ 74.8 µM) | 1.7 | 
4 | CC(=O)c1c(O)c(C)c(O)c2c1OC1=CC(=O)/C(=C(/C)NCCS(=O)(=O)O)C(=O)[C@@]12C | 30.8 |  |  |  |  |  |  | Active | Active | Active | Active | Active | 2.29 | 5.04 | 11.42 | 14.52 | 17.74 | 19.33 | 47 (≈ 104 µM) |  | Activity (Rattus norvegicus): 29.3%; Activity (HaCaT [19]): Active
5 | CC(=O)c1c(O)c(C)c(O)c2c1OC1=CC(=O)/C(=C(/C)N[C@@H](CCCNC(=N)N)C(=O)O)C(=O)[C@@]12C |  |  |  |  |  |  |  |  |  |  |  |  |  |  |  |  |  |  | 163 (≈ 326 µM) | 16 | 
6 | CC(=O)C1=C(O)C=C2Oc3c(C(C)=O)c(O)c(C)c(O)c3[C@@]2(C)C1=O [(+)-USNIC ACID] | 36.1 | 14.4 | 33.1 | 27.1 | 51.2 | 22.1 | 36.4 | Active | Active | Active | Active | Active | 1.85 | 5.62 | 10.25 | 14.1 | 17.04 | 19.59 | 24 (≈ 69.7 µM) | 0.5 | Activity (Rattus norvegicus): 31.9%; Activity (HaCaT [19]): Active; IC50 (A-431): 15 µg/mL (≈ 43.6 µM)
7 | O=C(OC[C@H]1O[C@@H](OC(=O)c2cc(O)c(O)c(OC(=O)c3cc(O)c(O)c(O)c3)c2)[C@H](OC(=O)c2cc(O)c(O)c(OC(=O)c3cc(O)c(O)c(O)c3)c2)[C@@H](OC(=O)c2cc(O)c(O)c(OC(=O)c3cc(O)c(O)c(O)c3)c2)[C@@H]1OC(=O)c1cc(O)c(O)c(OC(=O)c2cc(O)c(O)c(O)c2)c1)c1cc(O)c(O)c(OC(=O)c2cc(O)c(O)c(O)c2)c1 |  |  | 76.3 |  |  |  |  |  |  |  |  |  |  |  |  |  |  |  |  |  | 
8 | CC(=O)c1c(O)c(C)c(O)c2c1OC1=CC(=O)/C(=C(/C)N[C@@H](Cc3ccc(O)cc3)C(=O)O)C(=O)[C@@]12C |  |  |  |  |  |  |  | Active | Active | Active | Active | Active |  |  |  |  |  |  | 13 (≈ 25.6 µM) | 1.3 | Activity (HaCaT [19]): Active; IC50 (A-431): 36 µg/mL (≈ 70.9 µM)
9 | CC(=O)c1c(O)c(C)c(O)c2c1OC1=CC(=O)/C(=C(/C)NCCc3c[nH]c4ccccc34)C(=O)[C@@]12C |  |  |  |  |  |  |  |  |  |  |  |  |  |  |  |  |  |  | 5.3 (≈ 10.9 µM) | 2.5 | IC50 (A-431): 29 µg/mL (≈ 59.6 µM)
10 | CC(=O)c1c(O)c(C)c(O)c2c1OC1=CC(=O)/C(=C(/C)NCC(=O)O)C(=O)[C@@]12C |  |  |  |  |  |  |  |  |  |  |  |  |  |  |  |  |  |  | 5.8 (≈ 14.5 µM) | 0.2 | IC50 (A-431): 4.1 µg/mL (≈ 10.2 µM)
11 | CC(=O)c1c(O)c(C)c(O)c2c1OC1=CC(=O)/C(=C(/C)NCCSSCCN/C(C)=C3\C(=O)C=C4Oc5c(C(C)=O)c(O)c(C)c(O)c5[C@@]4(C)C3=O)C(=O)[C@@]12C | 20.4 | 10 | 18.3 | 20.8 | 29.3 | 21.3 | 30.1 |  |  |  |  |  | 2.96 | 6.48 | 12.48 | 15.92 | 17.95 | 19.25 |  |  | Activity (Rattus norvegicus): 15.91%
12 | CC(=O)c1c(O)c(C)c(O)c2c1OC1=CC(=O)/C(=C(/C)NCCCC(=O)O)C(=O)[C@@]12C | 43 | 25.8 | 39.4 | 21.4 | 49.2 | 25.1 | 30.3 | Active | Active | Active | Active | Active | 0.66 | 3.84 | 9.01 | 12.81 | 16.03 | 19.7 | 150 (≈ 349 µM) | 67 | Activity (Rattus norvegicus): 47.6%; Activity (HaCaT [19]): Active
13 | CC(=O)c1c(O)c(C)c(O)c2c1OC1=CC(=O)/C(=C(/C)N)C(=O)[C@@]12C |  | 35.3 | 41.9 | 20.7 | 33.1 | 13.3 | 15.3 |  |  |  |  |  |  |  |  |  |  |  |  |  | 
